Test results as given in ChEMBL document CHEMBL4118021, “Studies of TAK1-centered polypharmacology with novel covalent TAK1 inhibitors” (Bioorg Med Chem, 2017).
Blank lines part the entries; values can stand above or below the compound they belong to. Active and inactive are the calls of the source. No cut-off for these calls is given here.

Legend:
[1] = molecular target: TGF-beta receptor type-2 (Homo sapiens) (UniProt P37173); experiment: Inhibition of human TGFBR2 (218 to 567 residues) expressed in bacterial expression system assessed as enzyme activity at 1 uM by KINOMEScan assay relative to control; set-up: scale not given: the % may be the effect or the level left
Summary of the method: (§1)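 In vitro ATP-site competition binding assay across a panel of 456 kinases, with compound tested at 1 and 10 μM.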

[2] = molecular target: Platelet-derived growth factor receptor alpha (Homo sapiens) (UniProt P16234); experiment: Inhibition of human PDGFRA (575 to 1002 residues) expressed in mammalian expression system assessed as enzyme activity at 10 uM by KINOMEScan assay relative to control; set-up: scale not given: the % may be the effect or the level left; summary of the method: as §1
Platelet-derived growth factor receptor alpha (Homo sapiens), sequence (P16234 whole entry, the tested form may be a part): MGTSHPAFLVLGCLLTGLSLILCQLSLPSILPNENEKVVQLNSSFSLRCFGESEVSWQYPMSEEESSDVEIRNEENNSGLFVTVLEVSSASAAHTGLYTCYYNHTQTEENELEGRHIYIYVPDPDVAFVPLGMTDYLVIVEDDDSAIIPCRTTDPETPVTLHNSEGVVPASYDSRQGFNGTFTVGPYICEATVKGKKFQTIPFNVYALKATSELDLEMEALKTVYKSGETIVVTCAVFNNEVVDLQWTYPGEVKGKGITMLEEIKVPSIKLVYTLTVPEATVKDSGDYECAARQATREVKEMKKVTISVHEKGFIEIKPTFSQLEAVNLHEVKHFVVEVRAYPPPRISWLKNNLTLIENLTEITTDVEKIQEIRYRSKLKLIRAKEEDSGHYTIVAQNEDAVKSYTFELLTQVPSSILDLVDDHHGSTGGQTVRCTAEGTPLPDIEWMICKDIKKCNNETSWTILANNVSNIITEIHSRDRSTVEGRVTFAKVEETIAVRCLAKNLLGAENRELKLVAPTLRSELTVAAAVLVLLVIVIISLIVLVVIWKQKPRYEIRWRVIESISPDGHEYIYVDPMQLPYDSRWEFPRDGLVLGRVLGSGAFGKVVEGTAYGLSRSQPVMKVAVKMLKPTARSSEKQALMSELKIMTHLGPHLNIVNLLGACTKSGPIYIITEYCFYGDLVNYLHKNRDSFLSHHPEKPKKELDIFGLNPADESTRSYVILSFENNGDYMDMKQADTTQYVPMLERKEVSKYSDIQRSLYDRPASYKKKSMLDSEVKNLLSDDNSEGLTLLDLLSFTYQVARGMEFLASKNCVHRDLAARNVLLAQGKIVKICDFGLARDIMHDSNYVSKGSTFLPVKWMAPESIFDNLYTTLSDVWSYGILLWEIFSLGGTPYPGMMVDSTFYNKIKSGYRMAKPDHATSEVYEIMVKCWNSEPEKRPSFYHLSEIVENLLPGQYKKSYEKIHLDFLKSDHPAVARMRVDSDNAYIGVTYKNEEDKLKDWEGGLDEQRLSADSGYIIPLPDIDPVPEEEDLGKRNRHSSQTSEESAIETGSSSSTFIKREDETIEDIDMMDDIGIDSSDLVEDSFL

[3] = molecular target: Platelet-derived growth factor receptor alpha (Homo sapiens) (UniProt P16234); experiment: Inhibition of human PDGFRA (575 to 1002 residues) expressed in mammalian expression system assessed as enzyme activity at 1 uM by KINOMEScan assay relative to control; set-up: scale not given: the % may be the effect or the level left; summary of the method: as §1
[4] = molecular target: Bifunctional glutamate/proline--tRNA ligase (Homo sapiens) (UniProt P07814); experiment: Binding affinity to EPRS in human NCI-H23 cells at 1 uM by mass spectrometry based pull down assay; type: cell-based
[5] = molecular target: ATP synthase F(1) complex subunit gamma, mitochondrial (Homo sapiens) (UniProt P36542); experiment: Binding affinity to ATP5C1 in human NCI-H358 cells at 1 uM by mass spectrometry based pull down assay; type: cell-based
[6] = molecular target: Reticulon-4 (Homo sapiens) (UniProt Q9NQC3); experiment: Binding affinity to RTN4 in human NCI-H358 cells at 1 uM by mass spectrometry based pull down assay; type: cell-based
Reticulon-4 (Homo sapiens), sequence (Q9NQC3 whole entry): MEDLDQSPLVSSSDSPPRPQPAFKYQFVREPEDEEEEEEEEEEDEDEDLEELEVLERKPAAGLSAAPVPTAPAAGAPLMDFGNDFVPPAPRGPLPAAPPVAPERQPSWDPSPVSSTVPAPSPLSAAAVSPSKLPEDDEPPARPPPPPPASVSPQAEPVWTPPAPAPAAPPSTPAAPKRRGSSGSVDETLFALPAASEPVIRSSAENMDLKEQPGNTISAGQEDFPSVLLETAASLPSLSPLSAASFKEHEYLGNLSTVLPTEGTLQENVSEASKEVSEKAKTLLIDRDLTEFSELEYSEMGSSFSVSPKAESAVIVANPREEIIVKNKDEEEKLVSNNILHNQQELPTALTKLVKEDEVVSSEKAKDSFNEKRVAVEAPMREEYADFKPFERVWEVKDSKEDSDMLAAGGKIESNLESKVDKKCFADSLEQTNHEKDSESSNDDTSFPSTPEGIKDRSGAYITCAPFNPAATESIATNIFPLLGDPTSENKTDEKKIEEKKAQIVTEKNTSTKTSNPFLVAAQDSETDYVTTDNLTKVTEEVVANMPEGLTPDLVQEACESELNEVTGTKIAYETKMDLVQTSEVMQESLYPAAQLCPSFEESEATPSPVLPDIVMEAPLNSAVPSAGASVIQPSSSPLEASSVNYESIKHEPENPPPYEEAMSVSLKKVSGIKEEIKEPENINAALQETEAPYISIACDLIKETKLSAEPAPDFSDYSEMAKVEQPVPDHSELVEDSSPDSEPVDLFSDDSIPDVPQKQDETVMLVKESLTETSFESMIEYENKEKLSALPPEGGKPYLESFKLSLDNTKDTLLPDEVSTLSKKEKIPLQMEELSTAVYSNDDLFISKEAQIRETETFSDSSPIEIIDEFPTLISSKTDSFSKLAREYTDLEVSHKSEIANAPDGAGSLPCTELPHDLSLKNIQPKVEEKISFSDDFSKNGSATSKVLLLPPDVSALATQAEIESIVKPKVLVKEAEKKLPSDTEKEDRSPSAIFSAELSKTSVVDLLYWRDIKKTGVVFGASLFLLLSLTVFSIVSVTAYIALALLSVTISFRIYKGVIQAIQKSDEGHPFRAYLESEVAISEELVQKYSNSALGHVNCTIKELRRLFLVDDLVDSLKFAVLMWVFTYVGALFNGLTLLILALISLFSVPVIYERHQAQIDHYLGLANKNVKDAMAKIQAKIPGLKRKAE

[7] = molecular target: Coatomer subunit beta (Homo sapiens) (UniProt P53618); experiment: Binding affinity to COPB1 in human NCI-H23 cells at 1 uM by mass spectrometry based pull down assay; type: cell-based
[8] = molecular target: Heterogeneous nuclear ribonucleoprotein H2 (Homo sapiens) (UniProt P55795); experiment: Binding affinity to HNRNPH2 in human NCI-H23 cells at 1 uM by mass spectrometry based pull down assay; type: cell-based
Heterogeneous nuclear ribonucleoprotein H2 (Homo sapiens), sequence (P55795 whole entry): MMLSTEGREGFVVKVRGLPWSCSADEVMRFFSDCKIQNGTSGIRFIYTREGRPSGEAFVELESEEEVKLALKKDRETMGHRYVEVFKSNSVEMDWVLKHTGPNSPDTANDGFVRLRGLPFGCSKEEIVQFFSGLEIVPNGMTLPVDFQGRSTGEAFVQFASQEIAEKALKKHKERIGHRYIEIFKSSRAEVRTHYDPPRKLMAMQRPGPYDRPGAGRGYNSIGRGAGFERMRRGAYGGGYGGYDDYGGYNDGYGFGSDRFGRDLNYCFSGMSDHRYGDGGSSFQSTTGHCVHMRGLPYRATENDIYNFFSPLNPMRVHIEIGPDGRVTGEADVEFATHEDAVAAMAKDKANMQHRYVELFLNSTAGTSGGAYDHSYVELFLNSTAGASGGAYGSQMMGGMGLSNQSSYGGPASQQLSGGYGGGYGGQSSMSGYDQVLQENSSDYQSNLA

[9] = molecular target: Glycogen synthase kinase-3 beta (Homo sapiens) (UniProt P49841); experiment: Binding affinity to GSK3B in human NCI-H23 cells at 1 uM by mass spectrometry based pull down assay; type: cell-based
[10] = molecular target: 14-3-3 protein sigma (Homo sapiens) (UniProt P31947); experiment: Binding affinity to SFN in human NCI-H23 cells at 1 uM by mass spectrometry based pull down assay; type: cell-based
[11] = molecular target: Replication factor C subunit 5 (Homo sapiens) (UniProt P40937); experiment: Binding affinity to RFC5 in human NCI-H358 cells at 1 uM by mass spectrometry based pull down assay; type: cell-based
Replication factor C subunit 5 (Homo sapiens), sequence (P40937 whole entry): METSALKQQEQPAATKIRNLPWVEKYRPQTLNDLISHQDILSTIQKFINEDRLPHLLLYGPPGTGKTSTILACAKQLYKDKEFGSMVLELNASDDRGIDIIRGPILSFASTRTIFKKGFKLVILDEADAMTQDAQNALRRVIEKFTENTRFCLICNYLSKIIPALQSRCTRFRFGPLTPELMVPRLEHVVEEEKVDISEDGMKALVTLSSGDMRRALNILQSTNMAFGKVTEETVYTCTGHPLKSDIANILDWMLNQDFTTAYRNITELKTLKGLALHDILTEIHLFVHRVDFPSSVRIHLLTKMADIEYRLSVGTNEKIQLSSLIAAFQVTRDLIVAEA

[12] = molecular target: Nuclear pore complex protein Nup155 (Homo sapiens) (UniProt O75694); experiment: Binding affinity to NUP155 in human NCI-H23 cells at 1 uM by mass spectrometry based pull down assay; type: cell-based
[13] = molecular target: Cytochrome c (Homo sapiens) (UniProt P99999); experiment: Binding affinity to CYCS in human NCI-H358 cells at 1 uM by mass spectrometry based pull down assay; type: cell-based
Cytochrome c (Homo sapiens), sequence (P99999 whole entry, the tested form may be a part): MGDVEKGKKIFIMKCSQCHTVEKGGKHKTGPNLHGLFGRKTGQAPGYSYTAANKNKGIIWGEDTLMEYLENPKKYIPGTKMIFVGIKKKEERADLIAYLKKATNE

[14] = molecular target: 5'-nucleotidase domain-containing protein 1 (Homo sapiens) (UniProt Q5TFE4); experiment: Binding affinity to NT5DC1 in human NCI-H358 cells at 1 uM by mass spectrometry based pull down assay; type: cell-based
[15] = molecular target: V-type proton ATPase subunit B, brain isoform (Homo sapiens) (UniProt P21281); experiment: Binding affinity to ATP6V1B2 in human NCI-H23 cells at 1 uM by mass spectrometry based pull down assay; type: cell-based
[16] = molecular target: Kelch-like ECH-associated protein 1 (Homo sapiens) (UniProt Q14145); experiment: Binding affinity to KEAP1 in human NCI-H358 cells at 1 uM by mass spectrometry based pull down assay; type: cell-based
Kelch-like ECH-associated protein 1 (Homo sapiens), sequence (Q14145 whole entry): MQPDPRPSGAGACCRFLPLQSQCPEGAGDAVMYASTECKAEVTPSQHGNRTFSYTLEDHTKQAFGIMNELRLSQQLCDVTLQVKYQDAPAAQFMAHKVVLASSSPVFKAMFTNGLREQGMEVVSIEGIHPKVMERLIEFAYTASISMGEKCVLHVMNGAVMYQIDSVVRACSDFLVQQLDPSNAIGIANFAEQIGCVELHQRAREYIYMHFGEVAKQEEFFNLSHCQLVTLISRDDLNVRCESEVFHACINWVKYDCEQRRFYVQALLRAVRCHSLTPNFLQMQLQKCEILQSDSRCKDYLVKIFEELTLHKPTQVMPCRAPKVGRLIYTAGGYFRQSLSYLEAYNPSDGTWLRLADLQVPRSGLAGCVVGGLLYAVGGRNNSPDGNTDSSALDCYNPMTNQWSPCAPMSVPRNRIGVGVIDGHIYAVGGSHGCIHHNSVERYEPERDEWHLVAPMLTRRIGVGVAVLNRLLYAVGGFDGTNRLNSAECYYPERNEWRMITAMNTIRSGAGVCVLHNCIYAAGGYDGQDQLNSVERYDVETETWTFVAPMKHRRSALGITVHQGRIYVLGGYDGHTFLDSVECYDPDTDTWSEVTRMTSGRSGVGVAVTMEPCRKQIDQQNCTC

[17] = molecular target: Peroxiredoxin-6 (Homo sapiens) (UniProt P30041); experiment: Binding affinity to PRDX6 in human NCI-H358 cells at 1 uM by mass spectrometry based pull down assay; type: cell-based
Peroxiredoxin-6 (Homo sapiens), sequence (P30041 whole entry): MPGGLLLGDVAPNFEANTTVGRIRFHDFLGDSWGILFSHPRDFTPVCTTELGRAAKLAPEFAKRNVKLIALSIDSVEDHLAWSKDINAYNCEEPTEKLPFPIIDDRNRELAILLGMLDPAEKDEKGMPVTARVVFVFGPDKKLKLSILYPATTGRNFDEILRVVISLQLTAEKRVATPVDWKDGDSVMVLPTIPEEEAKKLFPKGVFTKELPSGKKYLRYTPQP

[18] = molecular target: Transforming growth factor-beta-induced protein ig-h3 (Homo sapiens) (UniProt Q15582); experiment: Binding affinity to TGFBI in human NCI-H358 cells at 1 uM by mass spectrometry based pull down assay; type: cell-based
[19] = molecular target: Methylosome protein WDR77 (Homo sapiens) (UniProt Q9BQA1); experiment: Binding affinity to WDR77 in human NCI-H23 cells at 1 uM by mass spectrometry based pull down assay; type: cell-based
[20] = molecular target: Ras GTPase-activating-like protein IQGAP1 (Homo sapiens) (UniProt P46940); experiment: Binding affinity to IQGAP1 in human NCI-H358 cells at 1 uM by mass spectrometry based pull down assay; type: cell-based
[21] = molecular target: Phosphatidylinositol 3-kinase catalytic subunit type 3 (Homo sapiens) (UniProt Q8NEB9); experiment: Binding affinity to PIK3C3 in human NCI-H23 cells at 1 uM by mass spectrometry based pull down assay; type: cell-based
Phosphatidylinositol 3-kinase catalytic subunit type 3 (Homo sapiens), sequence (Q8NEB9 whole entry): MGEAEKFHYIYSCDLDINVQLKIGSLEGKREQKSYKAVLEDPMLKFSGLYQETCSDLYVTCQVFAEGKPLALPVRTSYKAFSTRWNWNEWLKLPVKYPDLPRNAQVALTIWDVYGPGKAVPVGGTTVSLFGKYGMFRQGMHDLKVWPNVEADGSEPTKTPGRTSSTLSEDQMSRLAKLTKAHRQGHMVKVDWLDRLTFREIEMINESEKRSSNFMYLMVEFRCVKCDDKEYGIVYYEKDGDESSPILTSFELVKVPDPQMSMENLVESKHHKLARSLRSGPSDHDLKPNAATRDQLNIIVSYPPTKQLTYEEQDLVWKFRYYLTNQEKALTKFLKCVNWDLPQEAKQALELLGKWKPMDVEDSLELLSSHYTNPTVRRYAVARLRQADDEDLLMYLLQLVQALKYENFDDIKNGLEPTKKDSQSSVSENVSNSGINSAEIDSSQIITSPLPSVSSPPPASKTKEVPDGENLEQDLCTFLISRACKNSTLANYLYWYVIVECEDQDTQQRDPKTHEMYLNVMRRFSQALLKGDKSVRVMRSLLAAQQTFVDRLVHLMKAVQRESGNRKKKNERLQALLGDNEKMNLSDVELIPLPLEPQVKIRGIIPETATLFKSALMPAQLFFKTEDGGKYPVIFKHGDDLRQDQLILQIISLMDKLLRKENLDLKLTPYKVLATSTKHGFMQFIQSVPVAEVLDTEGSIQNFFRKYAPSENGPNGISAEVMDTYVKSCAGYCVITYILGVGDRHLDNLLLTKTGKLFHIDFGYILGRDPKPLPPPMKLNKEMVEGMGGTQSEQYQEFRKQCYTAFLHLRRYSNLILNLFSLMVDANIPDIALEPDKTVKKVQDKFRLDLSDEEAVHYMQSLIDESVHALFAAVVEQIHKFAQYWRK

[22] = molecular target: T1, Non-receptor tyrosine-protein kinase TNK1 (Homo sapiens) (UniProt Q13470); experiment: Binding affinity to TNK1 in human NCI-H358 cells at 1 uM by mass spectrometry based pull down assay; type: cell-based
T1 sequence (whole entry): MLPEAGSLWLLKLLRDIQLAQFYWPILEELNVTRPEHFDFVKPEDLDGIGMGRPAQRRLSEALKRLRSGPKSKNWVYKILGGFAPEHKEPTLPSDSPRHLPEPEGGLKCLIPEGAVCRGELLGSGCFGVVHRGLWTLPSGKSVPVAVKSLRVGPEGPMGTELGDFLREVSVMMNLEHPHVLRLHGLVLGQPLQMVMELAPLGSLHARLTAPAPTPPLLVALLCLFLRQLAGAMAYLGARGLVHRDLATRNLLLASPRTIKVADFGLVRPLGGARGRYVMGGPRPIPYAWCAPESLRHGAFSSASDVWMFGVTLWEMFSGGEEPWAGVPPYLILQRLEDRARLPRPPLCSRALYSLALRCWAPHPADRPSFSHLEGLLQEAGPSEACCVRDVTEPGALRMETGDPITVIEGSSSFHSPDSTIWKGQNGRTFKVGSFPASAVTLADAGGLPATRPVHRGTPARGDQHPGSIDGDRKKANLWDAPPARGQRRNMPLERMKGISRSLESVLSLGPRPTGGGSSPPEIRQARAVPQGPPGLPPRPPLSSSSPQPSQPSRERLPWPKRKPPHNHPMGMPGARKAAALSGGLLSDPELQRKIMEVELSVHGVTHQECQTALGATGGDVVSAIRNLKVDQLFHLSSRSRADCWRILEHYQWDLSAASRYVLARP

[23] = molecular target: Protein arginine N-methyltransferase 5 (Homo sapiens) (UniProt O14744); experiment: Binding affinity to PRMT5 in human NCI-H358 cells at 1 uM by mass spectrometry based pull down assay; type: cell-based
[24] = molecular target: Heterogeneous nuclear ribonucleoprotein U (Homo sapiens) (UniProt Q00839); experiment: Binding affinity to HNRNPU in human NCI-H23 cells at 1 uM by mass spectrometry based pull down assay; type: cell-based
[25] = molecular target: F-actin-capping protein subunit alpha-1 (Homo sapiens) (UniProt P52907); experiment: Binding affinity to CAPZA1 in human NCI-H358 cells at 1 uM by mass spectrometry based pull down assay; type: cell-based

Structure (SMILES): COc1cc(O)c2c(c1)/C=C/C[C@H](O)[C@H](O)C(=O)/C=C\C[C@H](C)OC2=O
- Activity [1]: 3.8%
- Activity [2]: 1.4%
- Activity [3]: 44%

- Activity [4]: Active
- Activity [5]: Active
- Activity [6]: Active
- Activity [7]: Active
- Activity [8]: Active
- Activity [9]: Active
- Activity [10]: Active
- Activity [11]: Active
- Activity [12]: Active
- Activity [13]: Active
- Activity [14]: Active
- Activity [15]: Active
- Activity [16]: Active
- Activity [17]: Active
- Activity [18]: Active
- Activity [19]: Active
- Activity [20]: Active
- Activity [21]: Active
- Activity [22]: Active
- Activity [23]: Active
- Activity [24]: Active
- Activity [25]: Active
Structure (SMILES): C=CC(=O)Nc1ccccc1Nc1nc(Nc2ccc(N3CCN(CCOCCOCCOCCNC(=O)CCCC[C@@H]4SC[C@@H]5NC(=O)N[C@@H]54)CC3)cc2)ncc1Cl
